Bioassay records as filed in PubChem BioAssay.
Ecoli tolC = blocks growth of E. coli BW25113 tolC mutant | OD615 | growth inhibition, % at 10 µM (by protocol) | AID 573 | 65,000 tested, 2.2% active;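 active means growth inhibition at or above a cutoff equal to the mean over every tested compound plus 3 SD, cut at about 60% in these data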;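 further: growth measured after 20 h incubation at 37 °C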
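Test system: tolC-deleted E. coli BW25113 | Medium: LB with kanamycin 50 µg/mL | Compound dosing: Single concentration, 10 µM final per compound | Schedule: 37 °C, 20 h exposure | Measured by: OD at 615 nm | Evaluation: Percent growth inhibition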
Her2 expr inh = inhibitors of human Her2 kinase expression; 65,000 tested, 0.69% active; AID 645; P04626; HER2 level % of control, % at 10 µM; SKBR-3 HER2 protein level, AlphaScreen, 18-24 h; hits give low values;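 active means HER2 level under 5% of the carrier-only control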;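 further: 100% = DMSO carrier and 0% = 500 nM PU-H71 HSP90 inhibitor; lower value means stronger loss of Her2 protein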
Target sequence (P04626 whole entry, looked up): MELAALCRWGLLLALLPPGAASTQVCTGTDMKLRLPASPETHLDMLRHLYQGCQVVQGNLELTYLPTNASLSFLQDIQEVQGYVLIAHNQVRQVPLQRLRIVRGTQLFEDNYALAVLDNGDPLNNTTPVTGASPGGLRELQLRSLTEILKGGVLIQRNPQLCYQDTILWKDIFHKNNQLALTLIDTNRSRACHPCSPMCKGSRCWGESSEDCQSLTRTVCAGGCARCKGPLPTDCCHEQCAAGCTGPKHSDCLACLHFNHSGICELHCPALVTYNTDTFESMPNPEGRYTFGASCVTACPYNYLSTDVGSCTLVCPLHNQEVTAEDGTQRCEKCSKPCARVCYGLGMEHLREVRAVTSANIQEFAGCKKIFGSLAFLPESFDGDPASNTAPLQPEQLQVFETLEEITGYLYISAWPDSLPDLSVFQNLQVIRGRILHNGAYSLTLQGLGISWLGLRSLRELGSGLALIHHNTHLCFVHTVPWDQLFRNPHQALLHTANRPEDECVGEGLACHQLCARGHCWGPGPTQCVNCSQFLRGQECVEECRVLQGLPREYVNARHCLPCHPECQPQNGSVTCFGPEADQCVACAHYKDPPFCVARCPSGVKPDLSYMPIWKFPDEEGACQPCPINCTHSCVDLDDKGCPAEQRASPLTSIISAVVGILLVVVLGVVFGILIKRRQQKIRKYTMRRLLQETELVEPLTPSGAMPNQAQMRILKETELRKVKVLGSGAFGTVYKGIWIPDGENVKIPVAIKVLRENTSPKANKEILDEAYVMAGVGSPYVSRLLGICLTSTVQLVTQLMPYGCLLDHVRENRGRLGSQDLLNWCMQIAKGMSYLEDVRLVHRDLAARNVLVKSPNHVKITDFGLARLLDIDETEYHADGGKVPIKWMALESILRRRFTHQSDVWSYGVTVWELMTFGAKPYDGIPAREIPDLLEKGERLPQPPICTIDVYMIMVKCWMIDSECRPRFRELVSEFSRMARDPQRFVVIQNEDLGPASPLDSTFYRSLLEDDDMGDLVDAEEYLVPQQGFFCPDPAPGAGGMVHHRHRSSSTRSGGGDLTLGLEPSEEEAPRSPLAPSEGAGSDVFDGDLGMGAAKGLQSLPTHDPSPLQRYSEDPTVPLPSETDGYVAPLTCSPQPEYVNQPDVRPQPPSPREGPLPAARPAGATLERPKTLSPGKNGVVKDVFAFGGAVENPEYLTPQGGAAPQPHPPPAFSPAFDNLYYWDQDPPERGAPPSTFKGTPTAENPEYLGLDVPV
PostGolgi ctrl = growth of the yeast control strain, post-Golgi counter-screen; efflux-deficient yeast background strain, growth absorbance A615, 16 h; inhibition, % at 10 µM; 98,000 tested, 5% active; AID 738
Ecoli WT expand = blocks growth of wild type E. coli BW25113; OD600 absorbance; growth inhibition, % at 100 µM; 98,000 tested, 0.15% active; AID 710;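 active means growth inhibition above about 50% at one test dose, limit read from the data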;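 further: growth measured after 20 h incubation at 37 °C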
PostGolgi yeast = growth inhibition of a yeast mutant, post-Golgi transport screen | post-Golgi transport phenotypic cell assay | inhibition, % at 10 µM | 98,000 tested, 0.9% active | AID 739;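 further: yeast cells grown in 1536-well plates; yeast grown about 18 h at 30C before absorbance read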
Starred values were filed as active, the others as inactive. Rows were chosen to be rich in hits. Some 6.6% of all compounds tested hit in one or more screens of this group. Unless noted, no stated cut-off is given here; in the data, active means inhibition above about 30%; inactive means the rest.

Results for COc1ccc(OC)c(NC(=O)C2CCN(c3nc(C)cc(C)n3)CC2)c1 ?
Ecoli tolC: -13.9; Her2 expr inh: 113.1; PostGolgi ctrl: 37.0*; Ecoli WT expand: -2.0; PostGolgi yeast: 1.2

Results for COC(=O)c1[nH]c2cc(OC)ccc2c1NC(=O)CN1CCN(c2cccc(C)c2)C(C)C1 (configuration not stated) ?
Ecoli tolC: 16.4; Her2 expr inh: 60.6; PostGolgi ctrl: 36.9*; Ecoli WT expand: -4.0; PostGolgi yeast: -0.1

How did CCc1ccc(NC(=O)CSC2=C(C#N)C(c3ccco3)C3=C(CCCC3=O)N2)cc1 (configuration not stated) do in these assays?
Ecoli tolC: 10.2; Her2 expr inh: 67.8; PostGolgi ctrl: 4.8; Ecoli WT expand: -2.0; PostGolgi yeast: 0.2

How did COC(=O)C1=C(C)N(c2ccc(C)cc2)/C(=C/c2cccs2)C1=O do in these assays?
PostGolgi ctrl: 33.2*; Ecoli WT expand: -5.0; PostGolgi yeast: 21.6

How did Cc1cccc(N2CCN(C(=O)c3ccc(NS(=O)(=O)c4c(C)noc4C)cc3)CC2)c1C do in these assays?
Ecoli tolC: 84.0*; Her2 expr inh: 70.4; PostGolgi ctrl: 14.3; Ecoli WT expand: -12.0; PostGolgi yeast: 5.3

Results for CC(=O)NC(C)C(=O)OCC(=O)c1ccc(Cl)s1 (configuration not stated) ?
Ecoli tolC: -13.4; Her2 expr inh: 58.0; PostGolgi ctrl: 35.9*; Ecoli WT expand: -1.0; PostGolgi yeast: 25.3

How did Cc1cc(C(=O)OCC(=O)c2ccc(Br)s2)c(C)o1 do in these assays?
Ecoli tolC: 20.1; Her2 expr inh: 83.2; PostGolgi ctrl: -6.3; Ecoli WT expand: -1.0; PostGolgi yeast: -3.1

What do the screens show for `O=C(NCC(=O)N(c1ccc2c(c1)OCCO2)C(C(=O)NC1CCCC1)c1ccco1)c1ccco1` (configuration not stated)?
Ecoli tolC: 1.6; Her2 expr inh: 99.0; PostGolgi ctrl: 0.9; Ecoli WT expand: -13.0; PostGolgi yeast: 4.2

How did O=C1OC(Nc2ccc(Br)cn2)c2ccccc21 (configuration not stated) do in these assays?
Ecoli tolC: -2.7; Her2 expr inh: 153.3; PostGolgi ctrl: -3.8; Ecoli WT expand: 5.0; PostGolgi yeast: 6.6

What do the screens show for `C=CCn1c(CCNC(=O)c2cccs2)nnc1SCC(=O)Nc1cccc(F)c1`?
PostGolgi ctrl: 14.8; Ecoli WT expand: 3.0; PostGolgi yeast: 2.5

What do the screens show for `O=C1C=C(c2ccccc2)C(=O)N1Nc1ccccc1`?
PostGolgi ctrl: 29.7; Ecoli WT expand: 11.0; PostGolgi yeast: 103.5*

What do the screens show for `CCCCCNc1nc(-c2ccccc2)cs1`?
PostGolgi ctrl: -4.4; Ecoli WT expand: -6.0; PostGolgi yeast: 3.0

What do the screens show for `O=C(CCN1C(=O)c2ccncc2C1=O)Nc1ccc(F)cc1`?
PostGolgi ctrl: 0.3; Ecoli WT expand: 6.0; PostGolgi yeast: -1.1

How did CC(C)c1nnc(NC(=O)CCC(=O)NCc2ccc3c(c2)OCO3)s1 do in these assays?
Ecoli tolC: -13.0; Her2 expr inh: 95.2; PostGolgi ctrl: 5.4; Ecoli WT expand: -9.0; PostGolgi yeast: 7.5

Results for Fc1ccc(C(c2ccc(F)cc2)N2CCN(C/C=C/c3ccccc3)CC2)cc1 ?
Ecoli tolC: 76.1*; Her2 expr inh: 88.8

Results for C/C(=C\c1ccco1)C1C(C#N)=C(N)OC2=C1C(=O)CC(C)(C)C2 (configuration not stated) ?
Ecoli tolC: -1.0; Her2 expr inh: 93.7; PostGolgi ctrl: 27.1; Ecoli WT expand: 2.0; PostGolgi yeast: 23.2

Results for Cc1cccc(NC(=O)CN(c2ccc(C(C)C)cc2)S(=O)(=O)c2c(C)nn(C)c2C)n1 ?
PostGolgi ctrl: 5.5; Ecoli WT expand: 0.0; PostGolgi yeast: -0.8

Results for Cc1ccc(CNC(=O)CS(=O)(=O)CC(=O)O)cc1 ?
PostGolgi ctrl: 17.1; Ecoli WT expand: -2.0; PostGolgi yeast: 20.3

What do the screens show for `COc1ccc(/C=N/n2c(-c3cccs3)n[nH]c2=S)cc1`?
PostGolgi ctrl: 39.7*; Ecoli WT expand: 2.0; PostGolgi yeast: 1.6

Results for COc1cc(N2CN=c3s/c(=C\c4ccccn4)c(=O)n3C2)cc(OC)c1OC ?
Ecoli tolC: 14.1; Her2 expr inh: 103.2; PostGolgi ctrl: -11.4; Ecoli WT expand: 7.0; PostGolgi yeast: -1.9

Results for Nc1c(C(=O)OCC2CCCO2)c2nc3ccccc3nc2n1C1CCCC1 (configuration not stated) ?
Ecoli tolC: 41.4; Her2 expr inh: 20.7; PostGolgi ctrl: 48.2*; Ecoli WT expand: 11.0; PostGolgi yeast: 9.0

How did COc1cccc(C2CC(c3ccccc3OC)n3ncnc3N2)c1 (configuration not stated) do in these assays?
Ecoli tolC: 13.9; Her2 expr inh: 87.4; PostGolgi ctrl: 0.7; Ecoli WT expand: 6.0; PostGolgi yeast: -1.3

Results for CCn1c(=O)c(C(=O)CN2CCCc3ccccc32)c(N)n(Cc2ccccc2)c1=O ?
Ecoli tolC: 38.9; Her2 expr inh: 43.8; PostGolgi ctrl: 6.0; Ecoli WT expand: -15.0; PostGolgi yeast: 0.6

How did COc1ccc2c(c1)C(=NN)c1cc(OC)ccc1-2 do in these assays?
PostGolgi ctrl: 2.9; Ecoli WT expand: 8.0; PostGolgi yeast: 11.4

What do the screens show for `O=C(C1CCC1)N1CCc2cc(S(=O)(=O)NCc3ccccn3)ccc21`?
PostGolgi ctrl: 1.8; Ecoli WT expand: -1.0; PostGolgi yeast: -3.8

What do the screens show for `C=CCn1c(=O)c2c3c(sc2n2c(Nc4ccc(OC)cc4)nnc12)CCCC3`?
Ecoli tolC: 15.2; Her2 expr inh: 70.0; PostGolgi ctrl: 32.7*; Ecoli WT expand: -9.0; PostGolgi yeast: 4.6

How did CCSc1nc(N)nc(-c2cccs2)c1C#N do in these assays?
PostGolgi ctrl: 40.3*; Ecoli WT expand: 6.0; PostGolgi yeast: 28.4

What do the screens show for `CCOC(=O)c1cnc(SC)nc1Sc1cc(Cl)ccc1Cl`?
PostGolgi ctrl: 15.9; Ecoli WT expand: -14.0; PostGolgi yeast: 33.3*

What do the screens show for `COc1ccc(-c2cc(-c3ccc(F)cc3)nc(N3CCN(C)CC3)n2)cc1`?
Ecoli tolC: -7.8; Her2 expr inh: 72.6; PostGolgi ctrl: 31.5*; Ecoli WT expand: -4.0; PostGolgi yeast: 20.4

How did CCOC(=O)CC(=O)CSc1nc2ccccc2c(=O)n1-c1ccc(C(=O)NCCOC)cc1 do in these assays?
PostGolgi ctrl: 0.8; Ecoli WT expand: -10.0; PostGolgi yeast: -6.4

Results for CC1(C)NC(=O)N(CCOc2ccc3c(c2)CCC3)C1=O ?
Ecoli tolC: -13.6; Her2 expr inh: 60.8; PostGolgi ctrl: 14.2; Ecoli WT expand: -5.0; PostGolgi yeast: 21.3

What do the screens show for `CC(C)=CC(=O)OCC(=O)Nc1nc(C)c(Cl)cc1Cl`?
Ecoli tolC: -4.3; Her2 expr inh: 89.8; PostGolgi ctrl: -4.2; Ecoli WT expand: -3.0; PostGolgi yeast: -0.8

What do the screens show for `Cc1ccc(NN2C(=O)C=C(c3ccc(Cl)cc3)C2=O)cc1`?
PostGolgi ctrl: 99.4*; Ecoli WT expand: 3.0; PostGolgi yeast: 106.4*
